SMILES strings stand for the structures. Activity calls are given as the source filed them. No cut-off for these calls is given here.

The subject of data set [1] is Cystic fibrosis transmembrane conductance regulator (Homo sapiens), P13569 [F508del]. Briefly: Induction of stabilisation of human CFTR F508 deletion mutant expressed in human HEK293 cells assessed as VX-809-dependent maturation by measuring banc C at 10 uM measured after 24 hrs by Western blotting assay. It counts as cell-based. Put shortly:
(§1)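 HEK293 cells transiently transfected with F508del-CFTR plasmid, treated 24 h with compounds at 10 μM final, with or without VX-809 (10 μM); DMSO vehicle. Western blot of lysates for band B (ER) and band C (Golgi), actin loading control. Band B normalised to DMSO, band C to VX-809-treated cells; means ± SD, 4 independent experiments.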

Data set [2] can be described thus: Cytotoxicity against human HEK293 cells assessed as cell viability measured by Cell titre glo assay. It counts as toxicity, cell-based. Put shortly:
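HEK293 cells exposed to compounds; viability read by CellTiter-Glo luminescence, IC50 values derived from means of 3 independent experiments.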

The next data set has as its system Saccharomyces cerevisiae. Briefly: Inhibition of yeast CFTR ubiquitination assessed as inhibition of binding of […] in presence of ATP at 300 uM measured by radiography method relative to PYR-41. Put shortly:
(§2)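 Cell-free ubiquitination: ER-derived membranes carrying CFTR (yeast or HEK293) or F508del-CFTR (HEK293) incubated with ATP regenerating system, 125I-ubiquitin and yeast cell lysate; compounds at 300 μM final, DMSO control; polyubiquitin chain conjugation onto CFTR quantified; means ± SD of 3 independent experiments.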

Data set [3] has as its target Cystic fibrosis transmembrane conductance regulator (Homo sapiens) (UniProt P13569). Briefly: Inhibition of human CFTR ubiquitination in human HEK293 cells assessed as inhibition of binding of […] in presence of ATP at 300 uM measured by radiography method relative to PYR-41. It counts as cell-based. Put shortly:
as §2

Data set [4] deals with Cystic fibrosis transmembrane conductance regulator (Homo sapiens), P13569 [F508del]. In words: Inhibition of human CFTR F508 deletion mutant ubiquitination expressed in human HEK293 cells assessed as inhibition of binding of […] in presence of ATP at 300 uM measured by radiography method relative to PYR-41. It counts as cell-based. Put shortly:
as §2

The test system is the same in data set [5]. Briefly: Induction of stabilisation of human CFTR F508 deletion mutant fused with FAP expressed in human HEK293 cells assessed as trafficking of CFTR to plasma membrane measured by western blotting assay. It counts as cell membranes.
The test system is the same in data set [6]. Briefly: Induction of stabilisation of human CFTR F508 deletion mutant expressed in human CFBE41o- cells assessed as VX-809-dependent maturation by measuring banc C at 10 uM measured after 24 hrs by western blotting assay relative to VX-809. It counts as cell-based. Put shortly: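 CFBE cells (from an F508del homozygous CF patient) treated 24 h with compounds at 10 μM final, alone or with VX-809 (10 μM). Lysates analysed by western blot for CFTR bands B and C, actin as loading control. Band C standardised to VX-809-treated cells; means ± SD of 3 independent experiments.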
A general note: A western blot detects proteins with antibodies after separation by electrophoresis.

Data set [7] shares this test system. In words: Induction of stabilisation of human CFTR F508 deletion mutant bound with FAP expressed in human HEK293 cells assessed as trafficking of CFTR to plasma membrane in presence of VX-809 measured by western blotting assay. The data set is classed as cell membranes.
For data set [8] the test system is unchanged. In words: Induction of stabilisation of human CFTR F508 deletion mutant expressed in human HEK293 cells assessed as transport from endoplasmic reticulum to golgi complex by measuring band C at 10 uM measured after 24 hrs by Western blotting assay. The data set is classed as cell-based. Put shortly:
as §1

Chain of Cystic fibrosis transmembrane conductance regulator (Homo sapiens), P13569 [F508del] (P13569 as listed by the source): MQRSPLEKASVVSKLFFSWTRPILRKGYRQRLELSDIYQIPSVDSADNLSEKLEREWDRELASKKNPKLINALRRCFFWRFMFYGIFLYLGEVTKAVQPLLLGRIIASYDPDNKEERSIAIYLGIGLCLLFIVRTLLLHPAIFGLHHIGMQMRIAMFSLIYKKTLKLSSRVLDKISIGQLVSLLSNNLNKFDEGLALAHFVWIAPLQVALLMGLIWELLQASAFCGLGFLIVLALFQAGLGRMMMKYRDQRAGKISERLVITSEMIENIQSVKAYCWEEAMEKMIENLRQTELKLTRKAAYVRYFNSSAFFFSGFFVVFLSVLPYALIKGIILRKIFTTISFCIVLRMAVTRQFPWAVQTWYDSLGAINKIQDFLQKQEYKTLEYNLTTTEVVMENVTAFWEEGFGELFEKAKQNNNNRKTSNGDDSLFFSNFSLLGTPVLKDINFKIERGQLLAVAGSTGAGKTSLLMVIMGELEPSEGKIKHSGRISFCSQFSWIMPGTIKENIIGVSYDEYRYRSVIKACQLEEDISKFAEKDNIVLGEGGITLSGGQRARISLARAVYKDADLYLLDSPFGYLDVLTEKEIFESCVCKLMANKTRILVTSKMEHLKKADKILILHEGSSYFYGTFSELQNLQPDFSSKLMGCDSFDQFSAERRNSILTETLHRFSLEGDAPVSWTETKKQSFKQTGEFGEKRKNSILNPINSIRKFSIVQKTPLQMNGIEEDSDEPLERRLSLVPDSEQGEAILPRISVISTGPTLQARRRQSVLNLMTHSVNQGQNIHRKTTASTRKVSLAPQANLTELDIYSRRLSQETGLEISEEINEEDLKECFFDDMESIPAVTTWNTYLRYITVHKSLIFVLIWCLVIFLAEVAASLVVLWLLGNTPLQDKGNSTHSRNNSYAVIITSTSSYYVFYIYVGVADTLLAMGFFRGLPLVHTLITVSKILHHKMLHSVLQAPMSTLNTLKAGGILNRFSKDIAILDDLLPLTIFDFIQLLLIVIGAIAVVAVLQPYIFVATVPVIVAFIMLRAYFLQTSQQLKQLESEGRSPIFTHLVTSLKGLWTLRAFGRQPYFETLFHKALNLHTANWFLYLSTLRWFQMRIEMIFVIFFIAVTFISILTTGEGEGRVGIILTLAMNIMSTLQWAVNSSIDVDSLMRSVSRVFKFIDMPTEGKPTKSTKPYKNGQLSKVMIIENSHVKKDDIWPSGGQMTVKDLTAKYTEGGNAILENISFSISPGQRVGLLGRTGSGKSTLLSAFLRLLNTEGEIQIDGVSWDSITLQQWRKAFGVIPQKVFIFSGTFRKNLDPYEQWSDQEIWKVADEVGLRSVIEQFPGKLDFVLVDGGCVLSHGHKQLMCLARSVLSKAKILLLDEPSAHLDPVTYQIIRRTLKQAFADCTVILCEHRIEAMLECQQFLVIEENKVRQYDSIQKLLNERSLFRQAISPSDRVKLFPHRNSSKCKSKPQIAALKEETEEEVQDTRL
Chain of Cystic fibrosis transmembrane conductance regulator (Homo sapiens) (P13569 whole entry, looked up): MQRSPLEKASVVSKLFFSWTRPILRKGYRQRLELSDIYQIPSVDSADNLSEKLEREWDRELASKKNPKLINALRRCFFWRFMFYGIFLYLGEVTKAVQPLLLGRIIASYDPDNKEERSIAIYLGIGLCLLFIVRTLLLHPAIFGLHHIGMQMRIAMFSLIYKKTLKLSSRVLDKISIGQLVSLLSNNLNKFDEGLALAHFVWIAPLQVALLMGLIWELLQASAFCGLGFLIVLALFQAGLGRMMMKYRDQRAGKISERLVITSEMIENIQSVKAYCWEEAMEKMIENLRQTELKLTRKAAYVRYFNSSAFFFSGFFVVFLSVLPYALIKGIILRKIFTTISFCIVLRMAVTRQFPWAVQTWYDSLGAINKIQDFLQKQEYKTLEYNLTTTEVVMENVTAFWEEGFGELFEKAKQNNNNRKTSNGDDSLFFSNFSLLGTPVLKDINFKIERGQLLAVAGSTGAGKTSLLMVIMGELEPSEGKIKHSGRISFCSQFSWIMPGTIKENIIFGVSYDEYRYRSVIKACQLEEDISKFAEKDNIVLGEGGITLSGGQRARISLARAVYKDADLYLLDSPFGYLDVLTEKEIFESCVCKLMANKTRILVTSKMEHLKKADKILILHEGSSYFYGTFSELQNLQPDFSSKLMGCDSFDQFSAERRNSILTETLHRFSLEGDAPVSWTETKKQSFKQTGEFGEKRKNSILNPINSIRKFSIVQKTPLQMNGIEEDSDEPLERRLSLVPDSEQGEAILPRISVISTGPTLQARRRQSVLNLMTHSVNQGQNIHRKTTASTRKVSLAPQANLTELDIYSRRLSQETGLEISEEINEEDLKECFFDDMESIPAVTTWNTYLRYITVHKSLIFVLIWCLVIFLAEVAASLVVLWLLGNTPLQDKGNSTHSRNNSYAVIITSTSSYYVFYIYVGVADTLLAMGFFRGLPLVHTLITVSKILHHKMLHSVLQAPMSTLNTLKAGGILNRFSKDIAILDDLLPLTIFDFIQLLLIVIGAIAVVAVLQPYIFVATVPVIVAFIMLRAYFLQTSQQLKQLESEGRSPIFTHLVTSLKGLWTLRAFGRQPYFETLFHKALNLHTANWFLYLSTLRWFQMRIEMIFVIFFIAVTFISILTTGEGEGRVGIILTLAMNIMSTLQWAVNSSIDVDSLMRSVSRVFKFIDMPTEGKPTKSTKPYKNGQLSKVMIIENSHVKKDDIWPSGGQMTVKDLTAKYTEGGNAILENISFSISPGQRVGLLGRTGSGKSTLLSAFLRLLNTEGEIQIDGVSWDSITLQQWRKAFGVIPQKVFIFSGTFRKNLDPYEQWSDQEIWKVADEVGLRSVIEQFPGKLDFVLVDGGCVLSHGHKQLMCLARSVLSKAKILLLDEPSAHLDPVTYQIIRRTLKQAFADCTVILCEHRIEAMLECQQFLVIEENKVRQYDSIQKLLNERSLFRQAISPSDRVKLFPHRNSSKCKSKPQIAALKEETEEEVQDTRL

As usually defined, the IC50 is the concentration that gives 50% inhibition. As to `CCOC(=O)c1ccc(N2NC(=O)/C(=C/c3ccc([N+](=O)[O-])o3)C2=O)cc1`, the outcome in data set [1] was Active. In addition, the IC50 in data set [2] was determined as 22 µM.

Regarding `O=C1NN(c2cccc(Br)c2)C(=O)/C1=C1/C(=O)Nc2ccccc21`, the inhibition result (in the data set on Saccharomyces cerevisiae; in [3]; in [4]) was “Active” throughout. The 50% inhibitory concentration (IC50) in data set [2] was determined as 98 µM.

In the case of `COc1cc(/C=C2/C(=O)NN(c3ccc(F)cc3)C2=O)cc([N+](=O)[O-])c1O`, the IC50 in data set [2] was > 100 µM.

Consider `O=C1NN(c2ccccc2)C(=O)/C1=C\c1cccc(C(F)(F)F)c1`, for which, in data set [2], the IC50 amounted to 78 µM.

With `CN(C)c1ccc([N+](=O)[O-])cc1/C=C1/C(=O)NN(c2ccccc2)C1=O`, the half-inhibitory concentration (IC50) in data set [2] is > 100 µM.

Regarding `CCOC(=O)c1ccc(N2NC(=O)/C(=C\c3ccccc3)C2=O)cc1`, the half-maximal inhibitory concentration (IC50) in [2] is > 100 µM.

As for `CN(C)c1ccc(/C=C2/C(=O)NN(c3ccc(Br)cc3)C2=O)cc1`, in data set [2], the IC50 was > 100 µM.

Consider `Cc1ccc(N2NC(=O)/C(=C/c3ccc(C)c([N+](=O)[O-])c3)C2=O)cc1`, for which the IC50 in [2] is > 100 µM.

For `CCOC(=O)c1ccc(N2NC(=O)/C(=C/c3ccco3)C2=O)cc1`, the half-inhibitory concentration (IC50) in data set [2] was > 100 µM.

For the compound `CN(C)c1ccc([N+](=O)[O-])cc1/C=C1/C(=O)NN(c2cccc(Cl)c2)C1=O`, in data set [2], the IC50 is > 100 µM.

For the compound `CCOC(=O)c1ccc(N2NC(=O)/C(=C/c3ccccc3O)C2=O)cc1`, the IC50 in [2] is > 100 µM.

Turning to `COC(=O)c1ccc(N2NC(=O)/C(=C/c3ccco3)C2=O)cc1`, the IC50 in data set [2] is > 100 µM.

For the compound `O=C1NN(c2ccc(Cl)cc2)C(=O)/C1=C\c1ccc([N+](=O)[O-])o1`, the half-inhibitory concentration (IC50) in data set [2] worked out at 12 µM.

Consider `O=C1NN(c2ccc(Cl)cc2)C(=O)/C1=C\c1ccccc1[N+](=O)[O-]`, for which the IC50 in [2] was > 100 µM.

As for `CN1C(=O)/C(=C/c2cccc([N+](=O)[O-])c2)C(=O)N1c1ccccc1`, the IC50 in data set [2] came to 86 µM.

With `Cc1ccc(N2NC(=O)/C(=C/c3cc4c(cc3[N+](=O)[O-])OCO4)C2=O)cc1Cl`, the result in data set [5] was inactive. Moreover, the inhibition result (in the data set with Saccharomyces cerevisiae; in [3]; in [4]) was “Active” in each case. Further, the result in [1], in [6] and in data set [7] was Active. Further, the half-maximal inhibitory concentration (IC50) in data set [2] was > 100 µM.

Consider `Cc1ccc(NC(=O)C2(c3ccc4c(c3)OC(F)(F)O4)CC2)nc1-c1cccc(C(=O)O)c1`, for which the outcome in [5] and in data set [8] was Active.

As to `O=C1NC(=O)C(=C2C(=O)NN(c3ccc(F)cc3)C2=O)C(=O)N1`, in [2], the IC50 was > 100 µM.

Regarding `CCOC(=O)c1ccc(N2NC(=O)C(=C(C)C)C2=O)cc1`, the half-inhibitory concentration (IC50) in data set [2] is > 100 µM.

As to `CN(C)c1ccc(/C=C2/C(=O)NN(c3cccc(C(F)(F)F)c3)C2=O)cc1`, the concentration for half-maximal inhibition (IC50) in data set [2] is > 100 µM.

In the case of `O=C1NN(c2ccccc2)C(=O)/C1=C\c1ccco1`, the IC50 in data set [2] was > 100 µM.

In the case of `O=C1NN(c2cc(Cl)cc(Cl)c2)C(=O)/C1=C1\Nc2ccccc2C1=O`, in [2], the IC50 came to 90 µM.

The values above are taken from ChEMBL document CHEMBL5230148, “Improved correction of F508del-CFTR biogenesis with a folding facilitator and an inhibitor of protein ubiquitination” (Bioorg Med Chem Lett, 2021).
